Measurements reported in ChEMBL document CHEMBL1123557, “N-substituted 1,2,3,4,4a,5,6,10b-octahydrobenzo[f]quinolines and 3-phenylpiperidines: effects on central dopamine and sigma receptors” (J Med Chem, 1987).
Active and inactive are the calls of the source. No cut-off for these calls is given here.

Columns and labels:
[1] = tested on: Dopamine D2 receptor (Rattus norvegicus); experiment: Effective dose required for DOPA accumulation (presynaptic dopaminergic effect) in rat
[2] = molecular target: D(2) dopamine receptor (Rattus norvegicus) (UniProt P61169); experiment: Tested in vivo for binding affinity against Dopamine receptor D2 using nonradiolabeled 5,6-di-n-Pr-ADTN; assay type: organism-based; design: concentration or dose not given beside the values
Chain of D(2) dopamine receptor (Rattus norvegicus) (P61169 whole entry): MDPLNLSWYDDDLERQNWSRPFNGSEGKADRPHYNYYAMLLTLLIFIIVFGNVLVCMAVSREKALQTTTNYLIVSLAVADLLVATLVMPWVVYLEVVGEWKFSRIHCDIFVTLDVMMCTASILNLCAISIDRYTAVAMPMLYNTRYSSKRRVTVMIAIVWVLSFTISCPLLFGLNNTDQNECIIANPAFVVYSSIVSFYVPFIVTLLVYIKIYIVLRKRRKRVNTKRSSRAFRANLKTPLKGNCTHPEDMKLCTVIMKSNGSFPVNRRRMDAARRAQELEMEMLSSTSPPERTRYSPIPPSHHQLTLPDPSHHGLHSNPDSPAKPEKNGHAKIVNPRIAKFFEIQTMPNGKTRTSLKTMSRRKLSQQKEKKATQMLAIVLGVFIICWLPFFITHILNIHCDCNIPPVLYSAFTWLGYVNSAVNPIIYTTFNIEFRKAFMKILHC

[3] = molecular target: Sigma non-opioid intracellular receptor 1 (Rattus norvegicus, UniProt Q9R0C9); experiment: In vitro for binding affinity against sigma receptor using [3H](+)-3-PPP as radioligand
Chain of Sigma non-opioid intracellular receptor 1 (Q9R0C9 whole entry): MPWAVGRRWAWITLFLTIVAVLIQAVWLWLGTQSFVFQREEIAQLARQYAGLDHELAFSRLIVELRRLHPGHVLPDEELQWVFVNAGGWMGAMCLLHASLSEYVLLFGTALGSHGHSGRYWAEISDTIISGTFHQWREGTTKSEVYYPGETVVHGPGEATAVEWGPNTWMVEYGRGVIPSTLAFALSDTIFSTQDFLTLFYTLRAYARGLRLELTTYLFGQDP
Outline: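 Whole rat brain membranes (male Sprague-Dawley) in 50 mM Tris-HCl pH 8.0. Nonspecific binding defined with 1 μM haloperidol. Rapid filtration onto PEI-treated glass fiber filters, scintillation counting. IC50 from iterative curve fitting.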

[4] = molecular target: T1, D(2) dopamine receptor (Rattus norvegicus, UniProt P61169); experiment: Binding affinity against Dopamine receptor D2 using [3H]spiperone as radioligand
T1 sequence (P61169 whole entry): as the sequence (P61169 whole entry) above
Outline: (§1)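 Rat striatal membranes (male Sprague-Dawley, 150–250 g), washed three times in 50 mM Tris-HCl pH 7.7. 0.2–0.4 nM [3H]spiperone with 100 mM NaCl and 3 mM MgCl2, about 2 mg tissue, 15 min at 37 °C. Nonspecific binding defined with 1 μM haloperidol. Bound ligand collected by filtration onto PEI-treated glass fiber filters and counted by scintillation. Competition curves fitted iteratively.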

[5] = tested on: Rattus norvegicus; experiment: post-synaptic dopaminergic effect was assessed by the increase in locomotor activity at 30 min time interval by 3.1 umol/kg dosage administration; assay type: functional
[6] = tested on: Rattus norvegicus; experiment: post-synaptic dopaminergic effect was assessed by the increase in locomotor activity at 30 min time interval by 106 umol/kg dosage administration; assay type: functional
[7] = tested on: Rattus norvegicus; experiment: post-synaptic dopaminergic effect was assessed by the increase in locomotor activity at 30 min time interval by 14 umol/kg dosage administration; assay type: functional
[8] = organism: Rattus norvegicus; experiment: Effective dose required for DOPA accumulation (presynaptic dopaminergic effect) in rat; I is inactive; assay type: functional, organism-based
Outline: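 Male Sprague-Dawley rats (200–300 g); drug in saline given sc. DOPA measured by HPLC with electrochemical detection in each brain area. Dose-response curves used four to six dose levels per substance and area.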

[9] = tested on: Rattus norvegicus; experiment: post-synaptic dopaminergic effect was assessed by the increase in locomotor activity at 30 min time interval by 25 umol/kg dosage administration; assay type: functional
[10] = tested on: Rattus norvegicus; experiment: post-synaptic dopaminergic effect was assessed by the increase in locomotor activity at 30 min time interval by 200 umol/kg dosage administration; assay type: functional
[11] = tested on: Rattus norvegicus; experiment: post-synaptic dopaminergic effect was assessed by the increase in locomotor activity at 30 min time interval by 213 umol/kg dosage administration; assay type: functional
[12] = tested on: Rattus norvegicus; experiment: post-synaptic dopaminergic effect was assessed by the increase in locomotor activity at 30 min time interval by 1.06 umol/kg dosage administration; assay type: functional
[13] = tested on: Rattus norvegicus; experiment: post-synaptic dopaminergic effect was assessed by the increase in locomotor activity at 30 min time interval by 133 umol/kg dosage administration; assay type: functional
[14] = tested on: Rattus norvegicus; experiment: post-synaptic dopaminergic effect was assessed by the increase in locomotor activity at 30 min time interval by 50 umol/kg dosage administration; assay type: functional
[15] = tested on: Rattus norvegicus; experiment: post-synaptic dopaminergic effect was assessed by the increase in locomotor activity at 30 min time interval by 13 umol/kg dosage administration; assay type: functional
[16] = tested on: Rattus norvegicus; experiment: post-synaptic dopaminergic effect was assessed by the increase in locomotor activity at 30 min time interval by 265 umol/kg dosage administration; assay type: functional
[17] = tested on: Rattus norvegicus; experiment: post-synaptic dopaminergic effect was assessed by the increase in locomotor activity at 30 min time interval by 53 umol/kg dosage administration; assay type: functional
[18] = tested on: Rattus norvegicus; experiment: post-synaptic dopaminergic effect was assessed by the increase in locomotor activity at 30 min time interval by 100 umol/kg dosage administration; assay type: functional
[19] = tested on: Rattus norvegicus; experiment: post-synaptic dopaminergic effect was assessed by the increase in locomotor activity at 30 min time interval by 7 umol/kg dosage administration; assay type: functional
[20] = tested on: Rattus norvegicus; experiment: post-synaptic dopaminergic effect was assessed by the increase in locomotor activity at 30 min time interval by 10.6 umol/kg dosage administration; assay type: functional
[21] = tested on: Rattus norvegicus; experiment: post-synaptic dopaminergic effect was assessed by the increase in locomotor activity at 30 min time interval by 3.3 umol/kg dosage administration; assay type: functional
Outline: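 Test substance dissolved in saline immediately before use, occasionally with a few drops of glacial acetic acid and/or moderate heating; dosing solutions at neutral pH. Locomotor activity is the behavioral read-out of postsynaptic dopamine receptor stimulation.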

[22] = molecular target: T1, D(2) dopamine receptor; experiment: Compound was tested in vitro for binding affinity against Dopamine receptor D2 using [3H]-spiperone as radioligand
Outline: as §1

[23] = molecular target: T1, D(2) dopamine receptor; experiment: Compound was tested in vivo for binding affinity against D2 receptor using nonradiolabeled 5,6-di-n-Pr-ADTN; assay type: organism-based

SMILES	IC50 [3]	IC50 [4]	other results
CCCN1CCCC2c3cc(O)ccc3CCC21 (racemic; 21) [listing 1 of 2 here]			ED50 [1]: 0.008 µmol/kg; Control [2]: 68%
CCN1CCCC2c3cccc(O)c3CCC21 (racemic)	236 nM	102 nM	Control [2]: 54%; Accumulated counts [5]: 19
Oc1ccc2c(c1)C1CCCNC1CC2 (racemic; 18) [listing 1 of 2 here]			Control [2]: 90%
Oc1ccc2c(c1)C1CCCNC1CC2 (racemic; 18) [listing 2 of 2 here]	1940 nM	895 nM	Accumulated counts [6]: 10
CCCCN1CCC[C@H](c2cccc(O)c2)C1	9 nM	2670 nM	Control [2]: 74%; Accumulated counts [7]: 180
CCCN1CCCC2c3ccc(O)cc3CCC21 (racemic; 30) [listing 1 of 2 here]			ED50 [8]: inactive
Oc1cccc2c1CCC1C2CCCN1CCc1ccccc1 (racemic)	65 nM	6 nM	ED50 [1]: 0.043 µmol/kg; Control [2]: 67%; Accumulated counts [9]: 143
CN1CCCC2c3cc(O)ccc3CCC21 (racemic)	221 nM	265 nM	Accumulated counts [6]: 60; ED50 [1]: 0.4 µmol/kg; Control [2]: 57%
CCCN1CCCC2c3cc(O)ccc3CCC21 (racemic; 32) [listing 1 of 2 here]	66 nM	6700 nM	
CCCN1CCCC2c3ccc(O)cc3CCC21 (racemic; 17)	10 nM	730 nM	
CCCN1CCC[C@@H]2c3cccc(O)c3CC[C@@H]21	48 nM	160 nM	Accumulated counts [5]: 59
Oc1cccc([C@@H]2CCCNC2)c1	15600 nM	1750 nM	ED50 [8]: inactive; Accumulated counts [10]: 4
CCCN1CCC[C@@H](c2cccc(O)c2)C1 [PRECLAMOL]			Accumulated counts [11]: 12; Control [2]: 33%
CCCN1CCCC2c3c(O)cccc3CCC21 (racemic)	1930 nM	61800 nM	ED50 [8]: inactive
CCCCN1CCCC2c3cccc(O)c3CCC21 (racemic)	23 nM	38 nM	ED50 [1]: 0.08 µmol/kg; Control [2]: 57%; Accumulated counts [5]: 196
CCN1CCCC2c3cc(O)ccc3CCC21 (racemic)	70 nM	110 nM	ED50 [1]: 0.017 µmol/kg; Accumulated counts [12]: 47; Control [2]: 57%
CCCN1CCCC2c3cc(O)ccc3CCC21 (racemic; 21) [listing 2 of 2 here]	19 nM	101 nM	Accumulated counts [12]: 188
CCCN1CCC[C@H]2c3cccc(O)c3CC[C@@H]21	438 nM	34 nM	Accumulated counts [5]: 78
Oc1cccc2c1CCC1NCCCC21 (racemic)	14900 nM	7500 nM	Accumulated counts [6]: 10; ED50 [8]: inactive
CCCN1CCC[C@@H]2c3cccc(O)c3CC[C@@H]21 (racemic) [listing 1 of 2 here]	416 nM	2100 nM	
Oc1ccc2c(c1)C1CCCN(CCc3ccccc3)C1CC2 (racemic)	27 nM	990 nM	ED50 [8]: inactive; Accumulated counts [9]: 72
CN1CCC[C@H](c2cccc(O)c2)C1	373 nM	4120 nM	Accumulated counts [13]: 88
CCCCN1CCCC2c3cc(OC)ccc3CCC21 (racemic)	5 nM	3840 nM	ED50 [8]: inactive; Accumulated counts [14]: 135
Oc1cccc2c1CC[C@@H]1NCCC[C@@H]21	3610 nM	92 nM	
CCCN1CCC[C@H](c2cccc(O)c2)C1			Control [2]: 84%; Accumulated counts [15]: 78
CCCN1CCC[C@@H]2c3cccc(O)c3CC[C@@H]21 (racemic) [listing 2 of 2 here]			ED50 [8]: inactive

SMILES	IC50 [3]	IC50 [4]	other results
Oc1ccc2c(c1)C1CCCNC1CC2 (racemic; 31) [listing 1 of 2 here]			ED50 [8]: inactive
Oc1cccc([C@H]2CCCNC2)c1	4570 nM	435 nM	Accumulated counts [16]: 47
COc1ccc2c(c1)C1CCCN(CCc3ccccc3)C1CC2 (racemic)	14 nM	435 nM	
COc1ccc2c(c1)C1CCCN(Cc3ccccc3)C1CC2 (racemic)		5520 nM	ED50 [8]: inactive; Accumulated counts [14]: 21
CC(C)N1CCC[C@H](c2cccc(O)c2)C1	247 nM	12100 nM	Accumulated counts [17]: 49
CCCN1CCCC2c3cc(O)ccc3CCC21 (stereo in doubt; form 2) [listing 1 of 2 here]			ED50 [1]: 0.004 µmol/kg
CN1CCCC(c2cccc(O)c2)C1 (stereo not drawn)	1910 nM	1950 nM	Accumulated counts [18]: 36
CCCN1CCC[C@H]2c3cccc(O)c3CC[C@H]21	197 nM	> 100000 nM	ED50 [8]: inactive
CCCN1CCCC2c3cc(O)ccc3CCC21 (racemic; 32) [listing 2 of 2 here]			ED50 [8]: inactive
Oc1cccc2c1CC[C@H]1NCCC[C@H]21	2370 nM	1550 nM	
Oc1cccc([C@@H]2CCCN(CCc3ccccc3)C2)c1	16 nM	44 nM	Accumulated counts [19]: 71
CCCN1CCCC2c3cc(O)ccc3CCC21 (stereo in doubt; form 1) [listing 1 of 2 here]	520 nM		Accumulated counts [20]: 28
CC(C)N1CCC[C@@H](c2cccc(O)c2)C1	208 nM	355 nM	Accumulated counts [21]: 38
CCCCN1CCCC2c3cc(O)ccc3CCC21 (racemic; 33)	35 nM		IC50 [22]: 10400 nM
CCCN1CCCC(c2ccc(O)cc2)C1 (stereo not drawn)	276 nM	13000 nM	ED50 [8]: inactive
CCCN1CCCC2c3cc(O)ccc3CCC21 (stereo in doubt; form 1) [listing 2 of 2 here]			ED50 [1]: 0.25 µmol/kg
CCCN1CCCC2c3ccc(O)cc3CCC21 (racemic; 30) [listing 2 of 2 here]	40 nM	13000 nM	
CCCCN1CCC[C@@H](c2cccc(O)c2)C1	31 nM	275 nM	Accumulated counts [17]: 63; Control [2]: 43%
CCCN1CCCC2c3cccc(O)c3CCC21 (racemic)			IC50 [23]: 63 nM; Accumulated counts [5]: 163
CCCCN1CCCC2c3cc(O)ccc3CCC21 (racemic; 23) [listing 1 of 2 here]	10 nM	2990 nM	Accumulated counts [14]: 75
Oc1ccc2c(c1)C1CCCN(Cc3ccccc3)C1CC2 (racemic)	11 nM	3440 nM	ED50 [8]: inactive; Accumulated counts [14]: 78
CCCCN1CCCC2c3cc(O)ccc3CCC21 (racemic; 23) [listing 2 of 2 here]			ED50 [8]: inactive
CCCN1CCCC2c3cc(O)ccc3CCC21 (stereo in doubt; form 2) [listing 2 of 2 here]	21 nM	25 nM	Accumulated counts [12]: 155
CN1CCCC2c3cccc(O)c3CCC21 (racemic)	610 nM	114 nM	Control [2]: 33%; Accumulated counts [18]: 40
Oc1cccc([C@H]2CCCN(CCc3ccccc3)C2)c1	8 nM	1240 nM	Accumulated counts [7]: 26
Oc1ccc2c(c1)C1CCCNC1CC2 (racemic; 31) [listing 2 of 2 here]	11600 nM	30400 nM	
